Source: ChEMBL document CHEMBL4261522, “Discovery of potential antifungal triazoles: design, synthesis, biological evaluation, and preliminary antifungal mechanism exploration” (Medchemcomm, 2017)
Values after ≈ are worked out from the molar mass of the structure shown. Active and inactive are the calls of the source. No cut-off for these calls is given here.

Key:
[1] = tested on: Aspergillus flavus; assay: Antifungal activity against Aspergillus flavus by two-fold serial dilution method; assay type: functional
In short: (§1)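 MIC by standard two-fold serial dilution in 96-well microplates following NCCLS guidelines. Strains were supplied by Southwest University School of Pharmaceutical Sciences and Third Military Medical University College of Pharmacy.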

[2] = tested on: Kregervanrija fluxuum; assay: Antifungal activity against Candida mycoderma by two-fold serial dilution method; assay type: functional; in short: as §1
[3] = tested on: Candida albicans; assay: Antifungal activity against Candida albicans by two-fold serial dilution method; assay type: functional; in short: as §1
[4] = tested on: Saccharomyces cerevisiae; assay: Antifungal activity against Saccharomyces cerevisiae by two-fold serial dilution method; assay type: functional; in short: as §1
[5] = tested on: Cyberlindnera jadinii; assay: Antifungal activity against Candida utilis by two-fold serial dilution method; assay type: functional; details: Williopsis jadinii; in short: as §1
[6] = tested on: Calf thymus DNA; assay: Binding affinity to calf thymus DNA assessed as hypochromic effect between compound and DNA by UV absorption spectral analysis; assay type: nucleic-acid assay; details: Bos taurus
In short: (§2)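 UV absorption of the compound–DNA complex compared with the summed absorbance of free DNA and free compound. A measured value below the sum was read as hypochromism and one above it as hyperchromism.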

[7] = tested on: Saccharomyces cerevisiae; assay: Potency index, ratio of miconazole MIC to compound MIC for Saccharomyces cerevisiae; assay type: functional
[8] = tested on: Calf thymus DNA; assay: Binding affinity to calf thymus DNA assessed as iodide quenching by measuring Stern-Volmer quenching constant by fluorescence spectral analysis (reference value: 11.6 +/- 0.067 L/mol); assay type: nucleic-acid assay; details: Bos taurus
In short: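 Fluorescence titration with KI as quencher, 0–12 × 10–3 mol L–1 in 2 × 10–3 mol L–1 steps. Compound at 1.0 × 10–5 mol L–1, alone or with DNA at 2.0 × 10–5 mol L–1. Run at 298 K with excitation at 290 nm. Quenching constant taken from a Stern–Volmer plot of F0/F against KI.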

[9] = tested on: Aspergillus flavus; assay: Potency index, ratio of fluconazole MIC to compound MIC for Aspergillus flavus by two-fold serial dilution method; assay type: functional
[10] = tested on: Aspergillus flavus; assay: Potency index, ratio of miconazole MIC to compound MIC for Aspergillus flavus by two-fold serial dilution method; assay type: functional
[11] = tested on: Calf thymus DNA; assay: Binding affinity to calf thymus DNA by UV absorption spectral analysis; assay type: nucleic-acid assay; details: Bos taurus
[12] = tested on: Calf thymus DNA; assay: Inhibition of neural red dye binding to calf thymus DNA by UV absorption spectral analysis; assay type: nucleic-acid assay; details: Bos taurus
[13] = tested on: Calf thymus DNA; assay: Binding affinity to calf thymus DNA assessed as hyperchromic effect between compound and DNA by UV absorption spectral analysis; assay type: nucleic-acid assay; details: Bos taurus; in short: as §2

O=[N+]([O-])c1ccc(COC(Cn2cncn2)c2ccc(F)cc2F)cc1 (stereo unspecified)
MIC [1]: > 256 µg/mL
MIC [2]: > 256 µg/mL
MIC [3]: > 256 µg/mL
MIC [4]: > 256 µg/mL
MIC [5]: > 256 µg/mL

Cc1cc(=O)oc2cc(OCCOC(Cn3cncn3)c3ccc(F)cc3F)ccc12 (stereo unspecified)
MIC [1]: 256 µg/mL (≈ 599 µM)
MIC [2]: 256 µg/mL (≈ 599 µM)
MIC [3]: 128 µg/mL (≈ 299 µM)
MIC [4]: 128 µg/mL (≈ 299 µM)
MIC [5]: 256 µg/mL (≈ 599 µM)

CCCCCCOC(Cn1cncn1)c1ccc(F)cc1F (stereo unspecified)
MIC [1]: 32 µg/mL (≈ 103 µM)
MIC [2]: 32 µg/mL (≈ 103 µM)
MIC [3]: 64 µg/mL (≈ 207 µM)
MIC [4]: 32 µg/mL (≈ 103 µM)
MIC [5]: 16 µg/mL (≈ 51.7 µM)

Cc1cc(=O)oc2cc(OCCCCOC(Cn3cncn3)c3ccc(F)cc3F)ccc12 (stereo unspecified)
MIC [1]: 32 µg/mL (≈ 70.3 µM)
MIC [2]: 2 µg/mL (≈ 4.39 µM)
MIC [3]: 4 µg/mL (≈ 8.78 µM)
MIC [4]: 4 µg/mL (≈ 8.78 µM)
MIC [5]: 16 µg/mL (≈ 35.1 µM)

Fc1ccc(C(Cn2cncn2)OCc2ccc(Cl)c(Cl)c2)c(F)c1 (stereo unspecified)
MIC [1]: 8 µg/mL (≈ 20.8 µM)
Activity [6]: Active
Ratio [7]: 64
MIC [2]: 4 µg/mL (≈ 10.4 µM)
KSV [8]: 10.7 L/mol
MIC [3]: 1 µg/mL (≈ 2.6 µM)
Ratio [9]: 32
Ratio [10]: 32
Activity [11]: Dose-dependent effect
K [11]: 1.04 ×10⁴ L/mol
inhibition [12]: Dose-dependent effect
MIC [4]: 0.5 µg/mL (≈ 1.3 µM)
MIC [5]: 1 µg/mL (≈ 2.6 µM)

Fc1ccc(C(Cn2cncn2)OCc2ccc(Cl)cc2Cl)c(F)c1 (stereo unspecified)
MIC [1]: 16 µg/mL (≈ 41.6 µM)
MIC [2]: 16 µg/mL (≈ 41.6 µM)
MIC [3]: 8 µg/mL (≈ 20.8 µM)
Ratio [9]: 16
Ratio [10]: 16
MIC [4]: 8 µg/mL (≈ 20.8 µM)
MIC [5]: 4 µg/mL (≈ 10.4 µM)

CCCCCCCCOC(Cn1cncn1)c1ccc(F)cc1F (stereo unspecified)
MIC [1]: 128 µg/mL (≈ 379 µM)
MIC [2]: 16 µg/mL (≈ 47.4 µM)
MIC [3]: 4 µg/mL (≈ 11.9 µM)
MIC [4]: 16 µg/mL (≈ 47.4 µM)
MIC [5]: 16 µg/mL (≈ 47.4 µM)

Fc1ccc(C(Cn2cncn2)OCc2ccccc2F)c(F)c1 (stereo unspecified)
MIC [1]: 32 µg/mL (≈ 96 µM)
MIC [2]: 2 µg/mL (≈ 6 µM)
MIC [3]: 0.5 µg/mL (≈ 1.5 µM)
Ratio [9]: 8
Ratio [10]: 8
MIC [4]: 16 µg/mL (≈ 48 µM)
MIC [5]: 4 µg/mL (≈ 12 µM)

O=[N+]([O-])c1ccc(COC(Cn2c[n+](Cc3ccc([N+](=O)[O-])cc3)cn2)c2ccc(F)cc2F)cc1.[Cl-] (stereo unspecified)
MIC [1]: 16 µg/mL
MIC [2]: 16 µg/mL
MIC [3]: 8 µg/mL
MIC [4]: 64 µg/mL
MIC [5]: 32 µg/mL

Fc1ccc(C(Cn2cncn2)OCCCCOC(Cn2cncn2)c2ccc(F)cc2F)c(F)c1 (stereo unspecified)
MIC [1]: 64 µg/mL (≈ 127 µM)
MIC [2]: 128 µg/mL (≈ 254 µM)
MIC [3]: 128 µg/mL (≈ 254 µM)
MIC [4]: 64 µg/mL (≈ 127 µM)
MIC [5]: 128 µg/mL (≈ 254 µM)

Fc1ccc(C(Cn2c[n+](Cc3ccc(Cl)cc3Cl)cn2)OCc2ccc(Cl)cc2Cl)c(F)c1.[Cl-] (stereo unspecified)
MIC [1]: 32 µg/mL
MIC [2]: 32 µg/mL
MIC [3]: 16 µg/mL
MIC [4]: 64 µg/mL
MIC [5]: 8 µg/mL

Fc1ccc(C(Cn2c[n+](Cc3ccccc3F)cn2)OCc2ccccc2F)c(F)c1.[Cl-] (stereo unspecified)
MIC [1]: 64 µg/mL
MIC [2]: 8 µg/mL
MIC [3]: 32 µg/mL
MIC [4]: 32 µg/mL
MIC [5]: 32 µg/mL

Cc1cc(=O)oc2cc(OCCCCCCOC(Cn3cncn3)c3ccc(F)cc3F)ccc12 (stereo unspecified)
MIC [1]: 16 µg/mL (≈ 33.1 µM)
Activity [13]: Active
MIC [2]: 1 µg/mL (≈ 2.07 µM)
MIC [3]: 2 µg/mL (≈ 4.14 µM)
Activity [11]: Dose-dependent effect
K [11]: 5.06 ×10⁴ L/mol
inhibition [12]: Dose-dependent effect
MIC [4]: 16 µg/mL (≈ 33.1 µM)
MIC [5]: 16 µg/mL (≈ 33.1 µM)

Fc1ccc(C(Cn2cncn2)OCc2ccccc2Cl)c(F)c1 (stereo unspecified)
MIC [1]: 16 µg/mL (≈ 45.7 µM)
MIC [2]: 8 µg/mL (≈ 22.9 µM)
MIC [3]: 8 µg/mL (≈ 22.9 µM)
MIC [4]: 16 µg/mL (≈ 45.7 µM)
MIC [5]: 8 µg/mL (≈ 22.9 µM)
